Experimental data from different studies.
Compare with care: the assays were run in different laboratories.
MAOB: Amine oxidase [flavin-containing] B (MAOB, Homo sapiens, UniProt P27338)

Compound | target | read-out | action | technique | tested at | measurement | result
Nc1ncnc2c1ncn2[C@@H]1O[C@H](COP(=O)(O)OP(=O)(O)OP(=O)(O)O)[C@@H](O)[C@H]1O | GUK1 (Homo sapiens, UniProt Q16774) | enzyme activity | substrate | – | – | Km | 102 µM
COc1ccc2oc(-c3ccc4nc(N)oc4c3)c/c(=N\c3ccccc3NC(=O)CCN)c2c1 | Phosphatidylinositol 3-kinase C2 domain-containing subunit gamma (PIK3C2G, Homo sapiens, UniProt O75747) | binding | – | – | 1 µM | remaining binding | 37%
C1=C/COCc2cc(ccc2OCCN2CCCC2)Nc2nccc(n2)-c2cccc(c2)COC/1 | Ribosomal protein S6 kinase alpha-6, N-terminal kinase domain (RPS6KA6, Homo sapiens, UniProt Q9UK32) | cell-free assay | – | – | 0.1 µM | remaining signal | 78%
C[C@H](NC(=O)C(=O)Nc1ccccc1C(C)(C)C)C(=O)N[C@@H](CC(=O)O)C(=O)COc1c(F)c(F)cc(F)c1F | Caspase-1 (Casp1, Mus musculus, UniProt P29452) | enzyme activity | inhibitor | – | – | kinact/KI | 4.27e+06 M⁻¹ s⁻¹
C#CCN[C@@H]1CCc2ccccc21 | MAOB | enzyme activity | inhibitor | – | 1 µM | inhibition | 87.2%
NC/C(=C\F)COc1cccc(Cn2c(=S)[nH]c(=O)c3[nH]cnc32)c1 | MAOB | enzyme activity | inhibitor | – | 200 pM | inhibition | 29.1%
O=C(Nc1ccc(F)c(F)c1)c1ccc2c(c1)C(=O)NC2=O | MAOB | enzyme activity | inhibitor | – | 1 µM | inhibition | 90.6%
C#Cc1cc(-c2cc(Nc3nc(N[C@@H](C)c4ccc(F)cn4)ncc3Cl)n[nH]2)ccc1C=O | Dual specificity tyrosine-phosphorylation-regulated kinase 4 (DYRK4, Homo sapiens, UniProt Q9NR20) | enzyme activity | inhibitor | – | 0.2 µM | inhibition | 4.78%
CCCCC(=O)Nc1ccc(-c2ccc3ncn(CCC)c(=O)c3c2)cn1 | Tyrosine-protein kinase HCK (HCK, Homo sapiens, UniProt P08631) | binding | – | competition with immobilised ligand | 0.5 µM | remaining binding | 98%
O=C(Nc1ccc(Cl)c(Br)c1)c1ccc2c(c1)C(=O)NC2=O | MAOB | enzyme activity | inhibitor | – | 1 µM | inhibition | 97.5%
C[C@]1(O)CCCN(c2nc(Nc3ccc(S(=O)(=O)N[C@H]4CC[C@H](CN5CCN(c6ccc(C7CCC(=O)NC7=O)cc6F)CC5)CC4)cc3F)ncc2C(F)(F)F)C1 (stereo partly shown) | NUAK family SNF1-like kinase 2 (NUAK2, Homo sapiens, UniProt Q9H093) | binding | – | competition with immobilised ligand | 1 µM | remaining binding | 45%
O=C(Nc1cc(Cl)cc(Cl)c1)c1ccc2c(c1)C(=O)NC2=O | MAOB | enzyme activity | inhibitor | – | 1 µM | inhibition | 89.3%
O=C(N[C@@H](CSCc1nc2cc([N+](=O)[O-])ccc2[nH]1)C(=O)NO)c1ccccc1 | Lactoylglutathione lyase (GLO1, Homo sapiens, UniProt Q04760) | enzyme activity | inhibitor | – | 1 µM | inhibition | 13.6%
